Reference: ChEMBL document CHEMBL1772969, “Synthesis, structure-activity relationship, and antimalarial activity of ureas and thioureas of 15-membered azalides” (J Med Chem, 2011)
Calls of active or inactive are those of the source. No cut-off for these calls is given here.

How the values were obtained:
THP-1 = assay: Cytotoxicity against human THP1 cells after 1 to 4 hrs by MTS assay; format: cell-based
Summary of the method: (§1)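 HepG2 and THP-1 cells grown in RPMI 1640 with 10% FBS at 37 °C, 5% CO₂, and passaged twice weekly. Compounds applied as continuous exposure. Viability read by MTS reagent, 1–4 h incubation, absorbance at 490 nm; IC₅₀ derived.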

Plasmodium berghei [1] = assay: Antiplasmodial activity against Plasmodium berghei KBG-173 infected in sc dosed mouse administered bid for 3 days; format: functional
Summary of the method: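 Male mice (24-30 g) were infected ip with 5 × 10⁶ P. berghei KBG-173-infected erythrocytes. Drug suspended in palm/peanut oil was given sc twice daily on days 3-5 post-infection at 160, 40 or 10 mg/kg per dose, 0.01 mL/g, in groups of 4-5. Blood films were taken day 6, then biweekly to day 31. Mice smear-negative on day 31 were counted cured. CD50 is the daily dose curing 50%.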

[2] = Half life in mouse liver microsomes at 1 uM by LCMS analysis; format: ADME, Microsome
Summary of the method: (§2)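 Compound at 1 μM final with 0.5 mg/mL pooled human or mouse liver microsomes, 1.3 mM NADP, 3.3 mM MgCl₂, 0.1 M PBS pH 7.4. Reaction started with 1 U/mL G6PD, shaken at 37 °C. Aliquots quenched with cold acetonitrile at 0, 10, 20, 30 and 60 min and quantified by LCMS. t₁/₂ taken from log plot of total ion chromatogram area remaining.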

[3] = Half life in human liver microsomes at 1 uM by LCMS analysis; format: ADME, Microsome; summary of the method: as §2
Plasmodium falciparum [4] = assay: Antimalarial activity against chloroquine-sensitive Plasmodium falciparum D6 after 48 hrs by [3H]hypoxanthine incorporation assay; format: functional, organism-based
Summary of the method: (§3)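 [3H]hypoxanthine incorporation assay (Desjardins method, Milhous modification) with 48 h drug exposure. Compounds and controls were 2-fold diluted across 11 concentrations. IC50 was fitted by nonlinear logistic dose-response. Values are averaged where multiple results were generated, with relative errors usually <30%.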

HepG2 = assay: Cytotoxicity against human HepG2 cells after 1 to 4 hrs by MTS assay; format: cell-based; summary of the method: as §1
Plasmodium falciparum [5] = assay: Antimalarial activity against chloroquine/pyrimethamine-resistant Plasmodium falciparum W2 after 48 hrs by [3H]hypoxanthine incorporation assay; format: functional, organism-based; summary of the method: as §3
Plasmodium falciparum [6] = assay: Antimalarial activity against multidrug-resistant Plasmodium falciparum TM91C235 after 48 hrs by [3H]hypoxanthine incorporation assay; format: functional, organism-based; summary of the method: as §3
Plasmodium berghei [7] = assay: Antiplasmodial activity against Plasmodium berghei KBG-173 infected in mouse assessed as mouse without parasitemia at 240 mg/kg, sc bid for 3 days measured on day 31; format: functional, organism-based; design: dose 240 mg/kg
Summary of the method: (§4)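 P. berghei KBG-173: 5 × 10⁶ infected erythrocytes injected intraperitoneally into male mice (24–30 g); parasitemia 1.0–3.7% by day 3. Oil suspension given subcutaneously twice daily at 160, 40 or 10 mg/kg on days 3–5 postinfection (totals 960/240/60 mg/kg); 4–5 mice per group. Blood films on day 6, then biweekly to day 31; film-negative on day 31 counted as cured.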

[8] = Apparent volume of distribution during terminal phase in Sprague-Dawley rat at 10 mg/kg, iv and 30 mg/kg, po; format: ADME, organism-based; settings: in vivo, read-out: Vz/F
Summary of the method: (§5)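 Male Sprague-Dawley rats (250–300 g), crossover design. Dosed 10 mg/kg iv, then 2-day washout, then 30 mg/kg oral (free base equivalent), formulated in 1%/20% Encapsin (w/v) and saline. Blood sampled up to 24 h and analysed by LC-MS/MS. Clearance and terminal-phase Vd based on blood concentration.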

[9] = Blood clearance in Sprague-Dawley rat at 10 mg/kg, iv and 30 mg/kg, po; format: ADME, organism-based; settings: whole blood; summary of the method: as §5
[10] = Oral bioavailability in Sprague-Dawley rat at 30 mg/kg; format: ADME, organism-based; settings: in vivo; summary of the method: as §5
[11] = Half life in Sprague-Dawley rat at 10 mg/kg, iv and 30 mg/kg, po; format: ADME, organism-based; settings: in vivo; summary of the method: as §5
Plasmodium berghei [12] = assay: Antiplasmodial activity against Plasmodium berghei KBG-173 infected in mouse assessed as mouse without parasitemia at 60 mg/kg, sc bid for 3 days measured on day 31; format: functional, organism-based; design: dose 60 mg/kg; summary of the method: as §4

| Structure (SMILES) | IC50 (THP-1) | CD50 (Plasmodium berghei [1]) | half-life at 1 µM [2] | half-life at 1 µM [3] | IC50 (Plasmodium falciparum [4]) | IC50 (HepG2) | IC50 (Plasmodium falciparum [5]) | IC50 (Plasmodium falciparum [6]) | Activity (Plasmodium berghei [7]) | Vd/F [8] | clearance [9] | bioavailability [10] | half-life [11] | Activity (Plasmodium berghei [12]) |
| --- | --- | --- | --- | --- | --- | --- | --- | --- | --- | --- | --- | --- | --- | --- |
| CC[C@H]1OC(=O)[C@H](C)[C@@H](O[C@H]2C[C@@](C)(OC)[C@@H](O)[C@H](C)O2)[C@H](C)[C@@H](O[C@@H]2O[C@H](C)C[C@H](N(C)C)[C@H]2O)[C@](C)(O)C[C@@H](C)CN(CCCNC(=O)Nc2cccc3ccccc23)[C@H](C)[C@@H](O)[C@]1(C)O | > 50000 nM | 150 mg/kg | > 2 h | > 2 h | 215 nM | > 50000 nM | 173 nM | 131 nM | – | – | – | – | – | – |
| CC[C@H]1OC(=O)[C@H](C)[C@@H](O[C@H]2C[C@@](C)(OC)[C@@H](O)[C@H](C)O2)[C@H](C)[C@@H](O[C@@H]2O[C@H](C)C[C@H](N(C)C)[C@H]2O)[C@](C)(O)C[C@@H](C)CN(CCCN(CCC#N)C(=O)NC(C)c2cccc3ccccc23)[C@H](C)[C@@H](O)[C@]1(C)O (stereo partly specified) | 40000 nM | 510 mg/kg | > 2 h | > 2 h | 200 nM | 48000 nM | 136 nM | 97 nM | inactive | – | – | – | – | – |
| CC[C@H]1OC(=O)[C@H](C)[C@@H](O[C@H]2C[C@@](C)(OC)[C@@H](O)[C@H](C)O2)[C@H](C)[C@@H](O[C@@H]2O[C@H](C)C[C@H](N(C)C)[C@H]2O)[C@](C)(O)C[C@@H](C)CN(CCCNC(=S)NCc2ccccc2)[C@H](C)[C@@H](O)[C@]1(C)O | 47000 nM | 285 mg/kg | > 2 h | > 2 h | 257 nM | > 50000 nM | 121 nM | 156 nM | – | 10.4 L/kg | 4 mL/min/kg | 3.4% | 30 h | – |
| CC[C@H]1OC(=O)[C@H](C)[C@@H](O[C@H]2C[C@@](C)(OC)[C@@H](O)[C@H](C)O2)[C@H](C)[C@@H](O[C@@H]2O[C@H](C)C[C@H](N(C)C)[C@H]2O)[C@](C)(O)C[C@@H](C)CN(CCCN(CCC#N)C(=S)NCc2ccccc2)[C@H](C)[C@@H](O)[C@]1(C)O | 11000 nM | >960 mg/kg | > 2 h | > 2 h | 204 nM | 44000 nM | 139 nM | 126 nM | – | – | – | – | – | – |
| CC[C@H]1OC(=O)[C@H](C)[C@@H](O[C@H]2C[C@@](C)(OC)[C@@H](O)[C@H](C)O2)[C@H](C)[C@@H](O[C@@H]2O[C@H](C)C[C@H](N(C)C)[C@H]2O)[C@](C)(O)C[C@@H](C)CN(CCCN(CCC#N)C(=S)NCCCc2ccccc2)[C@H](C)[C@@H](O)[C@]1(C)O | 5000 nM | 800 mg/kg | > 2 h | > 2 h | 179 nM | 9000 nM | 88 nM | 62 nM | inactive | 31.7 L/kg | 24.5 mL/min/kg | 21% | 15.2 h | inactive |
| CC[C@H]1OC(=O)[C@H](C)[C@@H](O[C@H]2C[C@@](C)(OC)[C@@H](O)[C@H](C)O2)[C@H](C)[C@@H](O[C@@H]2O[C@H](C)C[C@H](N(C)C)[C@H]2O)[C@](C)(O)C[C@@H](C)CN(CCNC(=S)Nc2cccc3ccccc23)[C@H](C)[C@@H](O)[C@]1(C)O | 9000 nM | – | > 2 h | > 2 h | 225 nM | 20000 nM | 99 nM | 130 nM | – | – | – | – | – | – |
| CC[C@H]1OC(=O)[C@H](C)[C@@H](O[C@H]2C[C@@](C)(OC)[C@@H](O)[C@H](C)O2)[C@H](C)[C@@H](O[C@@H]2O[C@H](C)C[C@H](N(C)C)[C@H]2O)[C@](C)(O)C[C@@H](C)CN(CCCNC(=S)Nc2cccc3ccccc23)[C@H](C)[C@@H](O)[C@]1(C)O | 40000 nM | 195 mg/kg | > 2 h | > 2 h | 116 nM | 48000 nM | 155 nM | 131 nM | – | – | – | – | – | – |
| CC[C@H]1OC(=O)[C@H](C)[C@@H](O[C@H]2C[C@@](C)(OC)[C@@H](O)[C@H](C)O2)[C@H](C)[C@@H](O[C@@H]2O[C@H](C)C[C@H](N(C)C)[C@H]2O)[C@](C)(O)C[C@@H](C)CN(CCCNC(=S)NCCc2ccccc2)[C@H](C)[C@@H](O)[C@]1(C)O | 23000 nM | 780 mg/kg | > 2 h | > 2 h | 215 nM | 47000 nM | 167 nM | 200 nM | – | – | – | – | – | inactive |
| CC[C@H]1OC(=O)[C@H](C)[C@@H](O[C@H]2C[C@@](C)(OC)[C@@H](O)[C@H](C)O2)[C@H](C)[C@@H](O[C@@H]2O[C@H](C)C[C@H](N(C)C)[C@H]2O)[C@](C)(O)C[C@@H](C)CN(CCCNC(=S)NCCCc2ccccc2)[C@H](C)[C@@H](O)[C@]1(C)O | 15000 nM | 780 mg/kg | > 2 h | > 2 h | 107 nM | 22000 nM | 85 nM | 82 nM | – | 2.6 L/kg | 2.3 mL/min/kg | 1.3% | 13.4 h | inactive |
| CC[C@H]1OC(=O)[C@H](C)[C@@H](O[C@H]2C[C@@](C)(OC)[C@@H](O)[C@H](C)O2)[C@H](C)[C@@H](O[C@@H]2O[C@H](C)C[C@H](N(C)C)[C@H]2O)[C@](C)(O)C[C@@H](C)CN(CCNC(=O)NC(C)c2cccc3ccccc23)[C@H](C)[C@@H](O)[C@]1(C)O (stereo partly specified) | 8000 nM | – | > 2 h | > 2 h | 179 nM | 10000 nM | 33 nM | 46 nM | – | – | – | – | – | – |
| CC[C@H]1OC(=O)[C@H](C)[C@@H](O)[C@H](C)[C@@H](O[C@@H]2O[C@H](C)C[C@H](N(C)C)[C@H]2O)[C@](C)(O)C[C@@H](C)CN(CCCNC(=S)NCc2ccccc2)[C@H](C)[C@@H](O)[C@]1(C)O | > 50000 nM | – | > 2 h | > 2 h | 2040 nM | > 50000 nM | 3630 nM | 1540 nM | – | – | – | – | – | – |
| CC[C@H]1OC(=O)[C@H](C)[C@@H](O)[C@H](C)[C@@H](O[C@@H]2O[C@H](C)C[C@H](N(C)C)[C@H]2O)[C@](C)(O)C[C@@H](C)CN(CCNC(=S)NCCCc2ccccc2)[C@H](C)[C@@H](O)[C@]1(C)O | 7000 nM | – | > 2 h | > 2 h | 654 nM | 14000 nM | 178 nM | 226 nM | – | – | – | – | – | – |
| CC[C@H]1OC(=O)[C@H](C)[C@@H](O[C@H]2C[C@@](C)(OC)[C@@H](O)[C@H](C)O2)[C@H](C)[C@@H](O[C@@H]2O[C@H](C)C[C@H](N(C)C)[C@H]2O)[C@](C)(O)C[C@@H](C)CN(CCNC(=O)Nc2ccccc2)[C@H](C)[C@@H](O)[C@]1(C)O | 27000 nM | – | > 2 h | > 2 h | 223 nM | 48000 nM | 67 nM | 103 nM | – | – | – | – | – | – |
| CC[C@H]1OC(=O)[C@H](C)[C@@H](O[C@H]2C[C@@](C)(OC)[C@@H](O)[C@H](C)O2)[C@H](C)[C@@H](O[C@@H]2O[C@H](C)C[C@H](N(C)C)[C@H]2O)[C@](C)(O)C[C@@H](C)CN(CCCNC(=O)Nc2ccc3ccccc3c2)[C@H](C)[C@@H](O)[C@]1(C)O | 40000 nM | >960 mg/kg | > 2 h | > 2 h | 138 nM | 48000 nM | 127 nM | 81 nM | inactive | – | – | – | – | inactive |
